IC50 and Activity data for 18 compounds are collected here from ChEMBL document CHEMBL3856185, “Discovery of a sulfamate-based steroid sulfatase inhibitor with intrinsic selective estrogen receptor modulator properties” (Eur J Med Chem, 2016).

One may read the IC50 as the point on the concentration scale where inhibition reaches its midpoint.

One data set addresses T1, Steryl-sulfatase (Homo sapiens, UniProt P08842).
T1 sequence (P08842 whole entry): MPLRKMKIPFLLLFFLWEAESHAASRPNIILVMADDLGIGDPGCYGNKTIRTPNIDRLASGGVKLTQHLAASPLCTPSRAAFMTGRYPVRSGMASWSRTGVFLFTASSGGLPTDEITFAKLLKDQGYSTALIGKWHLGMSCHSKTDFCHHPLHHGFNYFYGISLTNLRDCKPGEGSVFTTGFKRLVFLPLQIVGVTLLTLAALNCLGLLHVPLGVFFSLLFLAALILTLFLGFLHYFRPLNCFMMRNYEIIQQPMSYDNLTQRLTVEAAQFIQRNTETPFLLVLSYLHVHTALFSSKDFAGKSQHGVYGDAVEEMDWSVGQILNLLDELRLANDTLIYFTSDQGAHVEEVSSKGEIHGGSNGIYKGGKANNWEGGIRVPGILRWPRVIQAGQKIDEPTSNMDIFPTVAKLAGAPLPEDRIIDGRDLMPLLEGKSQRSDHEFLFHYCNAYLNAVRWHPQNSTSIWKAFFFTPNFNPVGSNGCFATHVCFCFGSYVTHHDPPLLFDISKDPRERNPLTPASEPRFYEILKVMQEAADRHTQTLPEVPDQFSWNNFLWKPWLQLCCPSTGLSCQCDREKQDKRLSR
Kind of data set: Inhibition of steroid sulfatase (unknown origin) expressed in HEK293 cells assessed as reduction in transformation of [3H]-E1S to E1 after 2 hrs by liquid scintillation counting. The format is cell-based. In short, it runs like this: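 Homogenate of STS-overexpressing HEK-293 cells (lysed by 5 freeze (−80 °C)/thaw (4 °C) cycles) incubated 2 h at 37 °C with inhibitors 0.01–1 µM and [3H]-E1S 9 nM adjusted to 1 µM with E1S, in Tris-acetate pH 7.4 with 5 mM EDTA, 10% glycerol. Xylene extraction separated E1 from E1S; scintillation counting; % inhibition vs no-inhibitor control; IC50 from curve; triplicates, mean ± SD.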

Data set [1] can be described thus: Cytotoxicity against estrogen-sensitive human T47D cells assessed as reduction in cell proliferation at 5 uM after 7 days by MTS assay. The format is toxicity, cell-based. As to conditions: 168 h. The method, boiled down: (§1)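 Seeded 3000 cells/well, 48 h attachment. Compounds diluted from DMSO (final ≤0.1%) in medium, renewed every 2 days for 7 days. Proliferation read by MTS, 4 h at 37 °C, absorbance 490 nm. Control (medium + DMSO) set to 100%. Mean ± SD of triplicates.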
For orientation: Tetrazolium assays rely on reduction of a dye to a coloured formazan, in cell work by metabolically active cells.

A short description of data set [2]: Cytotoxicity against human Saos2 cells assessed as reduction in cell proliferation at 5 to 10 uM after 7 days by MTS assay. It counts as toxicity, cell-based. As to conditions: saos-2, 168 h. The method, boiled down: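 Saos-2 cells in phenol-red-free McCoy's 5A with 10% charcoal-stripped FBS. Seeded 3000 cells/well, treated after 24 h with compounds from 1 nM to 10 µM (DMSO ≤0.1% final), renewed every 2 days for 7 days. MTS 2 h at 37 °C, absorbance 490 nm. Control (medium + DMSO) = 100%. Mean ± SD of triplicates.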

The target of data set [3] is T2, Estrogen receptor (Homo sapiens, UniProt P03372).
T2 sequence (P03372 whole entry): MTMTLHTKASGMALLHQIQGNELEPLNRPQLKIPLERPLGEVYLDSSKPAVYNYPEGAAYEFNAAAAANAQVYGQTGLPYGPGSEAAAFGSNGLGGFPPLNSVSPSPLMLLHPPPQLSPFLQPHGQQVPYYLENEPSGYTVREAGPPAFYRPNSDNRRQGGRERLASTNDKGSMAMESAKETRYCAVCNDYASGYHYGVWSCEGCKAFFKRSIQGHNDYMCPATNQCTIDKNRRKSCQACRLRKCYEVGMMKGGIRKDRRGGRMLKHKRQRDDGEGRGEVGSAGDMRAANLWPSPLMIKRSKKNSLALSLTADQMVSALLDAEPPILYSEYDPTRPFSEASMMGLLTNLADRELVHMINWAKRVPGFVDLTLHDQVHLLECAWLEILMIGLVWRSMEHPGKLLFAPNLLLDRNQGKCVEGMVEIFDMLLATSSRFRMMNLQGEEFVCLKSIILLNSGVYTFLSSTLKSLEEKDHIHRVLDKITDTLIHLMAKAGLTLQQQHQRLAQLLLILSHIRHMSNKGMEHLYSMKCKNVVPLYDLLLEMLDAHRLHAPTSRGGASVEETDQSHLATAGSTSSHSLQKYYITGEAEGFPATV
As to the kind of experiment: Agonist activity at ERalpha in estrogen-sensitive human T47D cells assessed as cell proliferation at 0.01 uM after 7 days by MTS assay. The format is cell-based. As to conditions: 168 h. In short, it runs like this: as §1

For data set [4], the target named is T2, Estrogen receptor. As to the kind of experiment: Agonist activity at ERalpha in estrogen-sensitive human T47D cells assessed as cell proliferation at 0.1 uM after 7 days by MTS assay. The format is cell-based. As to conditions: 168 h. In short, it runs like this:
as §1

The target in data set [5] is T2, Estrogen receptor. Kind of data set: Agonist activity at ERalpha in estrogen-sensitive human T47D cells assessed as cell proliferation at 1 uM after 7 days by MTS assay. The format is cell-based. The settings on record: 168 h. In short, it runs like this: as §1
The target in data set [6] is T3, Estrogen receptor (Homo sapiens) (UniProt P03372).
T3 sequence (whole entry): T2 sequence (P03372 whole entry)
Kind of data set: Antiestrogenic activity at ERalpha in estrogen-sensitive human T47D cells assessed as blockage of E2 stimulated cell proliferation at 5 uM after 7 days in presence of E2 by MTS assay. It counts as cell-based. The method, boiled down:
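Estrogen-deprived T-47D cells (RPMI, insulin 50 ng/mL, 5% charcoal-stripped FBS) seeded at 3000 cells/well, attached 48 h. Then treated 7 days with compound plus E2 (0.1 nM), medium renewed every 2 days. DMSO final ≤0.1%. MTS added 4 h, A490. Control (medium + DMSO) = 100%. Mean ± SD of triplicates.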

A short description of data set [7]: Cytotoxicity against estrogen-sensitive human T47D cells assessed as reduction in cell proliferation at 0.01 to 1 uM after 7 days by MTS assay. It counts as toxicity, cell-based. As to conditions: 168 h. The method, boiled down:
as §1

With `COc1cc2c(cc1OS(N)(=O)=O)CC[C@@H]1[C@@H]2CC[C@@]2(C)[C@H]1CC[C@@]2(O)Cc1ccccc1`, the IC50 on Steryl-sulfatase came out at 0.05 nM.
Regarding `O=C(c1ccc(OCCN2CCCCC2)cc1)c1c(-c2ccc(O)cc2)sc2cc(O)ccc12` [RALOXIFENE], the Activity result in data set [1] and in data set [2] was “Toxic” throughout.
On to `Cc1ccc(CN(Cc2ccc(C(=O)N3CCc4ccc(O)cc4C3)cc2)Cc2ccco2)s1`, for which the Activity at Estrogen receptor [3] is 97.1%; on Estrogen receptor [4] it was 103.2%; on Estrogen receptor [5] it was 96.8%; in data set [6], 84%; in data set [2], “Toxic”; in data set [7], “Non-Toxic”.
For `O=C(c1ccc(CN(Cc2ccccn2)Cc2ccco2)cc1)N1CCc2ccc(O)cc2C1`, the Activity on Estrogen receptor [3] is 104.1%; on Estrogen receptor [4], 103.2%; at Estrogen receptor [5], 103.5%; in data set [7] it was “Non-Toxic”.
In the case of `O=C(c1ccc(CN(Cc2ccccn2)Cc2ccccc2OCCCN2CCCCC2)cc1)N1CCc2ccc(O)cc2C1`, the Activity on Estrogen receptor [3] is reported as 102.8%; on Estrogen receptor [4] it was 99.8%; on Estrogen receptor [5], 37.1%.
Taken in the same sequence, the figures for `O=C(c1ccc(CN(Cc2ccco2)Cc2ccccc2OCCCN2CCCCC2)cc1)N1CCc2ccc(O)cc2C1` were 96.8%, 105.9% and 0%.
Regarding `Cc1ccc(CN(Cc2ccc(C(=O)N3CCc4ccc(O)cc4C3)cc2)Cc2ccccn2)s1`, the Activity came to 100.6% on Estrogen receptor [3], 105.4% at Estrogen receptor [4] and 78.9% on Estrogen receptor [5].
Consider `COc1ccc(CN(Cc2ccc(C(=O)N3CCc4ccc(OS(N)(=O)=O)cc4C3)cc2)Cc2ccccn2)cc1`, for which the Activity entry in data set [1] is reported as “Toxic”.
Consider `O=C(c1ccc(CN(Cc2ccc(OCCCN3CCCCC3)cc2)Cc2ccco2)cc1)N1CCc2ccc(O)cc2C1`, for which the Activity at Estrogen receptor [3] worked out at 95.6%; at Estrogen receptor [4], 119.7%; at Estrogen receptor [5] it was 133.7%.
As for `Cc1ccc(CN(Cc2ccc(C(=O)N3CCc4ccc(OS(N)(=O)=O)cc4C3)cc2)Cc2ccco2)s1`, the IC50 on Steryl-sulfatase came out at 8.9 nM. The Activity entry in data set [1] and in data set [2] was “Toxic” in each case.
On to `O=C(c1ccc(CN(CCCn2ccnc2)Cc2ccccn2)cc1)N1CCc2ccc(O)cc2C1`, for which the Activity at Estrogen receptor [3] is 102.8%; at Estrogen receptor [4] it was 112.9%; at Estrogen receptor [5], 39.2%.
For the compound `O=C(c1ccc(CN(Cc2ccc(Br)cc2)Cc2ccco2)cc1)N1CCc2ccc(O)cc2C1`, the results for the Activity at Estrogen receptor [3], on Estrogen receptor [4] and at Estrogen receptor [5] were 106.3%, 109.4% and 59.2%, respectively.
As to `NS(=O)(=O)Oc1ccc2c(c1)CN(C(=O)c1ccc(CN(Cc3ccccn3)Cc3ccco3)cc1)CC2`, in data set [1], the Activity result is “Toxic”.
With `O=C(c1ccc(CN(Cc2ccc(O)cc2)Cc2ccco2)cc1)N1CCc2ccc(O)cc2C1`, the Activity on Estrogen receptor [3] amounted to 108.2%; on Estrogen receptor [4], 138%; on Estrogen receptor [5], 200.3%.
Consider `O=C(c1ccc(CN(CCCn2ccnc2)Cc2ccco2)cc1)N1CCc2ccc(O)cc2C1`, for which the figures for the Activity on Estrogen receptor [3], on Estrogen receptor [4] and at Estrogen receptor [5] were 94.9%, 98.5% and 114.6%, respectively.
For `O=C(c1ccc(CN(CCN2CCOCC2)Cc2ccco2)cc1)N1CCc2ccc(O)cc2C1`, in that order: 108.2%, 105.9% and 118.8%.
`COc1ccc(CN(Cc2ccc(C(=O)N3CCc4ccc(O)cc4C3)cc2)Cc2ccccn2)cc1`: the Activity at Estrogen receptor [3] is 105.6%; at Estrogen receptor [4], 104.6%; on Estrogen receptor [5] it was 100.9%; in data set [1], “Toxic”; in data set [7] it was “Non-Toxic”.
As to `O=C(c1ccc(CN(Cc2ccc(OCCCN3CCCCC3)cc2)Cc2ccccn2)cc1)N1CCc2ccc(O)cc2C1`, the Activity on Estrogen receptor [3] is recorded as 105.9%; at Estrogen receptor [4], 104.5%; on Estrogen receptor [5], 60.7%.
